Test results: ChEMBL document CHEMBL4715736, “Identification of anticancer agents based on the thieno[2,3-b]pyridine and 1H-pyrazole molecular scaffolds” (2016)

Tests used:
Assay type in all cases: functional
NCI-H522 [1] = assay: Growth inhibition of human NCI-H522 cells assessed as cell growth at 0.01 uM incubated for 48 hrs by sulforhodamine B assay relative to control; conditions: read-out: Activity
HCT-116 [2] = assay: Growth inhibition of human HCT-116 cells assessed as cell growth at 0.01 uM incubated for 48 hrs by sulforhodamine B assay relative to control; conditions: read-out: Activity
SF-268 [3] = assay: Growth inhibition of human SF-268 cells assessed as cell growth at 0.01 uM incubated for 48 hrs by sulforhodamine B assay relative to control; conditions: read-out: Activity
SNB-19 = assay: Growth inhibition of human SNB-19 cells assessed as cell growth at 0.01 uM incubated for 48 hrs by sulforhodamine B assay relative to control; conditions: read-out: Activity
IGROV-1 = assay: Growth inhibition of human IGROV-1 cells assessed as cell growth at 0.01 uM incubated for 48 hrs by sulforhodamine B assay relative to control; conditions: read-out: Activity
TK-10 = assay: Growth inhibition of human TK-10 cells assessed as cell growth at 0.01 uM incubated for 48 hrs by sulforhodamine B assay relative to control; conditions: read-out: Activity
KM12 = assay: Growth inhibition of human KM12 cells assessed as cell growth at 0.1 uM incubated for 48 hrs by sulforhodamine B assay relative to control; conditions: read-out: Activity
SNB-75 = assay: Growth inhibition of human SNB-75 cells assessed as cell growth at 0.1 uM incubated for 48 hrs by sulforhodamine B assay relative to control; conditions: read-out: Activity
CAKI-1 [4] = assay: Growth inhibition of human CAKI-1 cells assessed as cell growth at 0.1 uM incubated for 48 hrs by sulforhodamine B assay relative to control; conditions: read-out: Activity
Procedure, shortened: (§1)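 NCI Developmental Therapeutics Program NCI60 panel. Compounds that were active in the 10 µM one-dose screen went on to dose–response testing. Growth at each concentration is expressed relative to untreated control (100%). GI50 (concentration giving 50% of maximal inhibition of proliferation) and TGI (concentration giving total growth inhibition) were derived from the curves.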

MCF7 [5] = assay: Growth inhibition of human MCF7 cells assessed as cell growth at 0.1 uM incubated for 48 hrs by sulforhodamine B assay relative to control; conditions: read-out: Activity
MOLT-4 [6] = assay: Growth inhibition of human MOLT-4 cells assessed as cell growth at 1 uM incubated for 48 hrs by sulforhodamine B assay relative to control; conditions: read-out: Activity
HOP-62 = assay: Growth inhibition of human HOP-62 cells assessed as cell growth at 1 uM incubated for 48 hrs by sulforhodamine B assay relative to control; conditions: read-out: Activity
NCI-H522 [7] = assay: Growth inhibition of human NCI-H522 cells assessed as cell growth at 1 uM incubated for 48 hrs by sulforhodamine B assay relative to control; conditions: read-out: Activity
HT-29 [8] = assay: Growth inhibition of human HT-29 cells assessed as cell growth at 1 uM incubated for 48 hrs by sulforhodamine B assay relative to control; conditions: read-out: Activity
OVCAR-8 [9] = assay: Growth inhibition of human OVCAR-8 cells assessed as cell growth at 1 uM incubated for 48 hrs by sulforhodamine B assay relative to control; conditions: read-out: Activity
786-0 = assay: Growth inhibition of human 786-0 cells assessed as cell growth at 1 uM incubated for 48 hrs by sulforhodamine B assay relative to control; conditions: read-out: Activity; procedure, shortened: as §1
UO-31 = assay: Growth inhibition of human UO-31 cells assessed as cell growth at 1 uM incubated for 48 hrs by sulforhodamine B assay relative to control; conditions: read-out: Activity
MCF7 [10] = assay: Growth inhibition of human MCF7 cells assessed as cell growth at 1 uM incubated for 48 hrs by sulforhodamine B assay relative to control; conditions: read-out: Activity
HT-29 [11] = assay: Growth inhibition of human HT-29 cells assessed as cell growth at 100 uM incubated for 48 hrs by sulforhodamine B assay relative to control; conditions: read-out: Activity
SF-539 = assay: Growth inhibition of human SF-539 cells assessed as cell growth at 100 uM incubated for 48 hrs by sulforhodamine B assay relative to control; conditions: read-out: Activity
SK-MEL-28 = assay: Growth inhibition of human SK-MEL-28 cells assessed as cell growth at 100 uM incubated for 48 hrs by sulforhodamine B assay relative to control; conditions: read-out: Activity
Hs-578T = assay: Growth inhibition of human Hs-578T cells assessed as cell growth at 100 uM incubated for 48 hrs by sulforhodamine B assay relative to control; conditions: read-out: Activity
MOLT-4 [12] = assay: Growth inhibition of human MOLT-4 cells incubated for 48 hrs by sulforhodamine B assay
Procedure, shortened: (§2)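 NCI60 panel at the NCI Developmental Therapeutics Program. Only compounds active in the 10 µM screen went to dose-response testing. GI50, the concentration giving 50% of maximal inhibition of proliferation, and TGI, the concentration giving total growth inhibition, were derived from the dose-response curves.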

HOP-92 = assay: Growth inhibition of human HOP-92 cells incubated for 48 hrs by sulforhodamine B assay; procedure, shortened: as §2
NCI-H522 [13] = assay: Growth inhibition of human NCI-H522 cells incubated for 48 hrs by sulforhodamine B assay; procedure, shortened: as §2
HCC 2998 = assay: Growth inhibition of human HCC 2998 cells incubated for 48 hrs by sulforhodamine B assay
HCT-116 [14] = assay: Growth inhibition of human HCT-116 cells incubated for 48 hrs by sulforhodamine B assay; procedure, shortened: as §2
HCT-15 = assay: Growth inhibition of human HCT-15 cells incubated for 48 hrs by sulforhodamine B assay; procedure, shortened: as §2
SW-620 = assay: Growth inhibition of human SW-620 cells incubated for 48 hrs by sulforhodamine B assay
Procedure, shortened: (§3)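 NCI DTP 60-line human tumour panel. Dose-response curves were run only for ligands active in the initial 10 µM screen. GI50 (concentration giving 50% of maximal inhibition of proliferation) and TGI (concentration giving total growth inhibition) were derived from these curves.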

SF-268 [15] = assay: Growth inhibition of human SF-268 cells incubated for 48 hrs by sulforhodamine B assay; procedure, shortened: as §3
OVCAR-8 [16] = assay: Growth inhibition of human OVCAR-8 cells incubated for 48 hrs by sulforhodamine B assay; procedure, shortened: as §3
NCI/ADR-RES = assay: Growth inhibition of human NCI/ADR-RES cells incubated for 48 hrs by sulforhodamine B assay; procedure, shortened: as §2
CAKI-1 [17] = assay: Growth inhibition of human CAKI-1 cells incubated for 48 hrs by sulforhodamine B assay; procedure, shortened: as §1
RXF 393 = assay: Growth inhibition of human RXF 393 cells incubated for 48 hrs by sulforhodamine B assay; procedure, shortened: as §3
[18] = read-out: LC50 (the source's name)

## CCc1ccccc1NC(=O)c1sc2nc3c(cc2c1N)C(=O)CCC3
NCI-H522 [1]
  growth at 0.01 µM: 106%
HCT-116 [2]
  growth at 0.01 µM: 99%
SF-268 [3]
  growth at 0.01 µM: 103%
SNB-19
  growth at 0.01 µM: 91%
IGROV-1
  growth at 0.01 µM: 108%
TK-10
  growth at 0.01 µM: 93%
KM12
  growth at 0.1 µM: 92%
SNB-75
  growth at 0.1 µM: 73%
CAKI-1 [4]
  growth at 0.1 µM: 90%
MCF7 [5]
  growth at 0.1 µM: 83%
MOLT-4 [6]
  growth at 1 µM: 66%
HOP-62
  growth at 1 µM: 33%
NCI-H522 [7]
  growth at 1 µM: 34%
HT-29 [8]
  growth at 1 µM: 13%
OVCAR-8 [9]
  growth at 1 µM: 60%
786-0
  growth at 1 µM: 38%
UO-31
  growth at 1 µM: 50%
MCF7 [10]
  growth at 1 µM: 17%
HT-29 [11]
  growth at 100 µM: -7%
SF-539
  growth at 100 µM: -34%
SK-MEL-28
  growth at 100 µM: 11%
Hs-578T
  growth at 100 µM: 15%
MOLT-4 [12]
  GI50: 0.529 µM
  TGI: > 100 µM
MOLT-4 [12]; [18]
  CC50: > 100 µM
HOP-92
  LC50 (concentration killing 50% of the starting cells): > 100 µM
  TGI: ≥ 100 µM
NCI-H522 [13]
  GI50: 0.502 µM
  LC50: > 100 µM
  TGI: > 100 µM
HCC 2998
  GI50: 1.43 µM
  TGI: > 100 µM
HCC 2998; [18]
  CC50: > 100 µM
HCT-116 [14]
  GI50: 0.483 µM
  LC50 (concentration killing 50% of cells): > 100 µM
  TGI: > 100 µM
HCT-15
  GI50: 0.349 µM
  LC50: > 100 µM
  TGI: > 100 µM
SW-620
  GI50: 0.322 µM
  LC50 (concentration killing 50% of cells): > 100 µM
  TGI: > 100 µM
SF-268 [15]
  GI50: 10.1 µM
  LC50 (concentration killing 50% of cells): > 100 µM
  TGI: > 100 µM
OVCAR-8 [16]
  GI50: 2.52 µM
  TGI: > 100 µM
OVCAR-8 [16]; [18]
  CC50: > 100 µM
NCI/ADR-RES
  GI50: 0.367 µM
  TGI: 39.2 µM
NCI/ADR-RES; [18]
  CC50: > 100 µM
CAKI-1 [17]
  GI50: 0.504 µM
  TGI: > 100 µM
CAKI-1 [17]; [18]
  CC50: > 100 µM
RXF 393
  GI50: 0.163 µM
  TGI: 0.777 µM
RXF 393; [18]
  CC50: > 100 µM
